Assay results as given in ChEMBL document CHEMBL6087457, “Discovery of MDI-114215: A Potent and Selective LIMK Inhibitor To Treat Fragile X Syndrome” (J Med Chem, 2025).
Activity calls are given as the source filed them. No cut-off for these calls is given here.

Tests used:
[1] = target: LIM domain kinase 1 (Mus musculus) (UniProt P53668); test: Ex vivo inhibition of LIMK in hippocampus of Fmr1 KO mouse model of FXS assessed as reduction in p-cofilin level at 3 uM incubated for 30 mins by Western blot analysis; type: functional
Method in brief: (§1)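 Acute hippocampal slices from P7–9 WT and Fmr1 KO mice, incubated with vehicle (DMSO) or 3 μM LIMK inhibitor. p-Cofilin and total cofilin measured by Western blot and expressed as a p-cofilin/cofilin ratio. n = 2–4 animals per group. Significance by one-way ANOVA with Dunnett's multiple comparisons test.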

[2] = target: LIM domain kinase 1 (Mus musculus) (UniProt P53668); test: Ex vivo inhibition of LIMK in hippocampus of mouse assessed as reduction in p-cofilin level at 3 uM incubated for 30 mins by Western blot analysis; type: functional; method in brief: as §1
[3] = Toxicity in CD-1 mouse assessed as change in seminal vesicle weight at 30 mg/kg/day, ip treated daily for 28 days; type: organism-based; details: in vivo, 672 h, time 28 day
Method in brief: (§2)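 Male CD-1 mice, 6 weeks old at start, dosed with vehicle or 30 mg/kg/day i.p. once daily for 28 days, followed by a 2-week treatment-free recovery. Endpoints: body weight, food consumption, clinical signs, macro- and microscopic pathology, and organ weights (male sexual organs) after […] of dosing and after recovery. Data given as mean ± SEM.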

[4] = Toxicity in CD-1 mouse assessed as adverse clinical signs at 30 mg/kg/day, ip treated daily for 28 days; type: organism-based; details: in vivo, 672 h, time 28 day; method in brief: as §2
[5] = Toxicity in CD-1 mouse assessed as inflammatory cell infiltration in epididymis at 30 mg/kg/day, ip treated daily for 28 days measured after 14 days of recovery period; type: organism-based; details: in vivo, 672 h, time 28 day; method in brief: as §2
[6] = target: Cytochrome P450 2D6 (Homo sapiens, UniProt P10635); test: Inhibition of CYP2D6 (unknown origin); type: ADME, microsomes, Liver, Microsome
[7] = Toxicity in CD-1 mouse assessed as drug tolerance at 30 mg/kg/day, ip treated daily for 28 days; type: organism-based; details: in vivo, 672 h, time 28 day; method in brief: as §2
[8] = target: Cytochrome P450 2C19 (Homo sapiens, UniProt P33261); test: Inhibition of CYP2C19 (unknown origin); type: ADME, microsomes, Liver, Microsome
[9] = Toxicity in CD-1 mouse assessed as body weight change at 30 mg/kg/day, ip treated daily for 28 days; type: organism-based; details: in vivo, 672 h, time 28 day; method in brief: as §2
[10] = Toxicity in CD-1 mouse assessed as adverse macroscopic findings at 30 mg/kg/day, ip treated daily for 28 days; type: organism-based; details: in vivo, 672 h, time 28 day; method in brief: as §2
[11] = Toxicity in CD-1 mouse assessed as adverse microscopic findings at 30 mg/kg/day, ip treated daily for 28 days; type: organism-based; details: in vivo, 672 h, time 28 day; method in brief: as §2
[12] = Toxicity in CD-1 mouse assessed as change in epididymis weight at 30 mg/kg/day, ip treated daily for 28 days; type: organism-based; details: in vivo, 672 h, time 28 day; method in brief: as §2
[13] = Toxicity in CD-1 mouse assessed as effect on food consumption at 30 mg/kg/day, ip treated daily for 28 days; type: organism-based; details: in vivo, 672 h, time 28 day; method in brief: as §2
[14] = Drug concentration in brain of CD-1 mouse at 30 mg/kg/day, ip treated daily for 28 days; type: ADME, organism-based; details: time 28 day, read-out: Ct
[15] = Drug concentration in plasma of CD-1 mouse at 30 mg/kg/day, ip treated daily for 28 days; type: ADME, organism-based; details: time 28 day
[16] = Toxicity in CD-1 mouse assessed as change in prostate weight at 30 mg/kg/day, ip treated daily for 28 days; type: organism-based; details: in vivo, 672 h, time 28 day; method in brief: as §2
[17] = target: T1, Cytochrome P450 1A2 (Homo sapiens, UniProt P05177); test: Inhibition of CYP1A2 (unknown origin); type: ADME, microsomes, Liver, Microsome
T1 sequence (P05177 whole entry): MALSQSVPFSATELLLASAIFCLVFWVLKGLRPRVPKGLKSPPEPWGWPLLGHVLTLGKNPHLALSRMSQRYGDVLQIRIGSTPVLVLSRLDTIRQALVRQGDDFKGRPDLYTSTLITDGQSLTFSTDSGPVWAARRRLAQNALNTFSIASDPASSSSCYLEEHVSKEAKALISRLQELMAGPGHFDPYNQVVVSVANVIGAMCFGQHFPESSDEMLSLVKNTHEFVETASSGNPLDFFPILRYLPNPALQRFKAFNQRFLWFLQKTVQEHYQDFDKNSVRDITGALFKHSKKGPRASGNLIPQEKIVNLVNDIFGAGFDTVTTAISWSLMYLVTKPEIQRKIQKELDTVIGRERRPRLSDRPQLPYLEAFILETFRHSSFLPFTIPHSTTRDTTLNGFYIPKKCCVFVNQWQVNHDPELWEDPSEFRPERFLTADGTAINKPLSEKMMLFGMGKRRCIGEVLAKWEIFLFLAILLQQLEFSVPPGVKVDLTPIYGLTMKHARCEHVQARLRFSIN

[18] = Toxicity in CD-1 mouse assessed as change in testis weight at 30 mg/kg/day, ip treated daily for 28 days; type: organism-based; details: in vivo, 672 h, time 28 day; method in brief: as §2

Chain of LIM domain kinase 1 (Mus musculus) (P53668 whole entry, the tested form may be a part): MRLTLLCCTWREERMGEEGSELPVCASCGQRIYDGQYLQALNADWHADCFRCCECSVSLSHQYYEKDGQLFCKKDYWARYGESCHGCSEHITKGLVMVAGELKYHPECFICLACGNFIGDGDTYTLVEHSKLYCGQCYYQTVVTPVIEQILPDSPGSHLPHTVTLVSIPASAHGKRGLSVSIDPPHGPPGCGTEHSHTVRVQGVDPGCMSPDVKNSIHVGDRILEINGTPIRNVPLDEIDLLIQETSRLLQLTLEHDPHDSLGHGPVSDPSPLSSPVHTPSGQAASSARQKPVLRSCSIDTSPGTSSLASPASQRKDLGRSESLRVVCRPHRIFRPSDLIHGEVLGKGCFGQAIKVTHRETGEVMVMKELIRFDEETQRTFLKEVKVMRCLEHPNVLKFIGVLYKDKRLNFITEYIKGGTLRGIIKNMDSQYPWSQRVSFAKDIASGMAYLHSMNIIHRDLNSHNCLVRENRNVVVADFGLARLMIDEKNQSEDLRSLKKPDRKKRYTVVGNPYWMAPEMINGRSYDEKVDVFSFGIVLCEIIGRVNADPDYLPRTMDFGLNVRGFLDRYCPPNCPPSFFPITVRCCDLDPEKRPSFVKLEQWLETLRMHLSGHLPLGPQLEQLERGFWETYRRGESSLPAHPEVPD
Chain of Cytochrome P450 2D6 (P10635 whole entry): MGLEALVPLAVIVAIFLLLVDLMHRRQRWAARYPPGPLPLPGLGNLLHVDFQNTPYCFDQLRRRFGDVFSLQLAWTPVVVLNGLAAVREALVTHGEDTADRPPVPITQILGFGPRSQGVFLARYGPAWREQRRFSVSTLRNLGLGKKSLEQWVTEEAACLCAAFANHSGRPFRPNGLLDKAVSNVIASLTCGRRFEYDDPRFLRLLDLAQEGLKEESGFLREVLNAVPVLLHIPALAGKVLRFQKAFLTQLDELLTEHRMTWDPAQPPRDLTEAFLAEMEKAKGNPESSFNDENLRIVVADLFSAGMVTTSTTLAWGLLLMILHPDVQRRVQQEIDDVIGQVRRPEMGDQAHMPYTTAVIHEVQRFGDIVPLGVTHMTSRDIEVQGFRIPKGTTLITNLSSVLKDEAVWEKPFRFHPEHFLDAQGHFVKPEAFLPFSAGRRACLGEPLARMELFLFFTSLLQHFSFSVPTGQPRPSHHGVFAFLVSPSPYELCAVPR
Chain of Cytochrome P450 2C19 (P33261 whole entry): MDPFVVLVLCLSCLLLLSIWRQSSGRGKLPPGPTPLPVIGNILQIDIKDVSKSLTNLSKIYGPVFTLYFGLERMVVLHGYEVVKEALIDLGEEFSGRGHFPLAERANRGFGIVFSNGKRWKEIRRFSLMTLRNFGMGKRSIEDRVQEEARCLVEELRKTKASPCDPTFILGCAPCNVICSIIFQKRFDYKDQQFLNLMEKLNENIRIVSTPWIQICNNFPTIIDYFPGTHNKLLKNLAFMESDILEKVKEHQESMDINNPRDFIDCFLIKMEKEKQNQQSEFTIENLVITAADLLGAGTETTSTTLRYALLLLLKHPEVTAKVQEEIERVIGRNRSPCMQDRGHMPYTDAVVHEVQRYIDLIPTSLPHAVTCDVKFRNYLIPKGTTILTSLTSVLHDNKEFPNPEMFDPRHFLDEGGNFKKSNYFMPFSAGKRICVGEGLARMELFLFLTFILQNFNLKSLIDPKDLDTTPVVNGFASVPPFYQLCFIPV

Row | inhibition [1] | inhibition [2] | Structure (SMILES) | Activity [3] | Activity [4] | Activity [5] | IC50 [6] | Activity [7] | IC50 [8] | Activity [9] | Activity [10] | Activity [11] | Activity [12] | Activity [13] | concentration at 672 h [14] | concentration at 672 h [15] | Activity [16] | IC50 [17] | Activity [18]
1 | Active | Active | Cc1c[nH]c2ncnc(-c3ccc(NC(=O)N(CCO)c4ccccc4)cc3)c12 |  |  |  |  |  |  |  |  |  |  |  |  |  |  |  | 
2 | Active | Active | CCn1c(=O)c(-c2ccc(Cl)cc2Cl)cc2cnc(Nc3ccc(N4CCNCC4)c(F)c3)nc21 |  |  |  |  |  |  |  |  |  |  |  |  |  |  |  | 
3 |  |  | O=C(c1ccc(S(=O)(=O)Nc2ccccc2)cc1)N(Cc1ccc(NCCO)cc1)CC1CC1 | Non-toxic | Non-toxic | Non-toxic | > 25 µM | Non-toxic | 11 µM | Non-toxic | Non-toxic | Non-toxic | Non-toxic | Non-toxic | 0.062 µM | 0.903 µM | Non-toxic | > 25 µM | Non-toxic
